Results: ChEMBL document CHEMBL4382192, “Discovery of a potent dual ALK and EGFR T790M inhibitor” (Eur J Med Chem, 2017)

Key:
[1] = target: Testis-specific serine/threonine-protein kinase 3 (Homo sapiens) (UniProt Q96PN8); experiment: Binding affinity to wild-type human full length TSSK3 (M1 to T268 residues) expressed in mammalian expression system assessed as residual binding level at 1 uM by Kinomescan method relative to control
[2] = target: Non-receptor tyrosine-protein kinase TNK1 (Homo sapiens) (UniProt Q13470); experiment: Binding affinity to wild-type human full length TNK1 (M1 to P661 residues) expressed in bacterial expression system assessed as residual binding level at 1 uM by Kinomescan method relative to control
[3] = target: Serine/threonine-protein kinase SBK1 (Homo sapiens) (UniProt Q52WX2); experiment: Binding affinity to wild-type human partial length SBK1 (P23 to P348 residues) expressed in mammalian expression system assessed as residual binding level at 1 uM by Kinomescan method relative to control
Serine/threonine-protein kinase SBK1 (Homo sapiens), sequence (Q52WX2 whole entry, the tested form may be a part): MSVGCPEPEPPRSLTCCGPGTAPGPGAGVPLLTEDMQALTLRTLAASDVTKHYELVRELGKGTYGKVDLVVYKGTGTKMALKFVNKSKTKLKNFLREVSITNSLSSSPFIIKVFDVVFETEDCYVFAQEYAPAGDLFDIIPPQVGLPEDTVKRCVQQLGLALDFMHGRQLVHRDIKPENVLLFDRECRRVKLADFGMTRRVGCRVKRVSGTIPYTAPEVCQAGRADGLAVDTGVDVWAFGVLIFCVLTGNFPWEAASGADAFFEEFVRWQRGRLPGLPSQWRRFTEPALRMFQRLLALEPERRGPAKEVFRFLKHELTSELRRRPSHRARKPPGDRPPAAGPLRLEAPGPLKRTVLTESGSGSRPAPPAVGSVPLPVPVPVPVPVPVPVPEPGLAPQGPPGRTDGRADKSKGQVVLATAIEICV

[4] = target: Serine/threonine-protein kinase N2 (Homo sapiens) (UniProt Q16513); experiment: Binding affinity to wild-type human partial length PKN2 (E634 to C984 residues) expressed in bacterial expression system assessed as residual binding level at 1 uM by Kinomescan method relative to control
[5] = target: Protein kinase C theta type (Homo sapiens) (UniProt Q04759); experiment: Binding affinity to wild-type human partial length PRKCQ (L350 to S706 residues) expressed in bacterial expression system assessed as residual binding level at 1 uM by Kinomescan method relative to control
Protein kinase C theta type (Homo sapiens), sequence (Q04759 whole entry, looked up, the tested form may be a part): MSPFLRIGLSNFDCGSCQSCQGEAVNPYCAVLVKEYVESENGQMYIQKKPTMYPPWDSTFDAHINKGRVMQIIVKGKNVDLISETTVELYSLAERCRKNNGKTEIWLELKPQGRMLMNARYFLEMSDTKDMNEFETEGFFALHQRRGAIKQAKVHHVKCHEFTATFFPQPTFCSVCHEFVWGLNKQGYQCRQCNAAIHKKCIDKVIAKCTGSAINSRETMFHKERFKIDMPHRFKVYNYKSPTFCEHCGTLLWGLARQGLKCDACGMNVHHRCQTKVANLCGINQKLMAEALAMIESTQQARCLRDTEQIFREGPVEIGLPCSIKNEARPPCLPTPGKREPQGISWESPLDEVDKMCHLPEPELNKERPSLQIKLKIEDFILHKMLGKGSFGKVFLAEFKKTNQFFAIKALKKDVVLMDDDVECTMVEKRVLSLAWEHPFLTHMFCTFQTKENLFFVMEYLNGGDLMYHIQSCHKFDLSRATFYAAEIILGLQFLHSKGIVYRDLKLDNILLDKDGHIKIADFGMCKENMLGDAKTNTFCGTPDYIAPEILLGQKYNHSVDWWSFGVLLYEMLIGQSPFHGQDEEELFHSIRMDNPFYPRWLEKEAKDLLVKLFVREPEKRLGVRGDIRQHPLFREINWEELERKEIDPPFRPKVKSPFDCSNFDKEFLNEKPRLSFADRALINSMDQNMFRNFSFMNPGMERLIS

[6] = target: Serine/threonine-protein kinase haspin (Homo sapiens) (UniProt Q8TF76); experiment: Binding affinity to wild-type human partial length HASPIN (I452 to K798 residues) expressed in mammalian expression system assessed as residual binding level at 1 uM by Kinomescan method relative to control
[7] = target: cAMP-dependent protein kinase catalytic subunit beta (Homo sapiens) (UniProt P22694); experiment: Binding affinity to wild-type human full length PKAC-beta (M1 to F351 residues) expressed in bacterial expression system assessed as residual binding level at 1 uM by Kinomescan method relative to control
Summary of the method: (§1)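 Single-point kinome-wide KINOMEscan binding panel, test compound at 1 μM, run by the provider's standard protocol.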

[8] = target: Calcium/calmodulin-dependent protein kinase type 1D (Homo sapiens) (UniProt Q8IU85); experiment: Binding affinity to wild-type human partial length CAMK1D (M1 to K299 residues) expressed in bacterial expression system assessed as residual binding level at 1 uM by Kinomescan method relative to control
Calcium/calmodulin-dependent protein kinase type 1D (Homo sapiens), sequence (Q8IU85 whole entry, looked up, the tested form may be a part): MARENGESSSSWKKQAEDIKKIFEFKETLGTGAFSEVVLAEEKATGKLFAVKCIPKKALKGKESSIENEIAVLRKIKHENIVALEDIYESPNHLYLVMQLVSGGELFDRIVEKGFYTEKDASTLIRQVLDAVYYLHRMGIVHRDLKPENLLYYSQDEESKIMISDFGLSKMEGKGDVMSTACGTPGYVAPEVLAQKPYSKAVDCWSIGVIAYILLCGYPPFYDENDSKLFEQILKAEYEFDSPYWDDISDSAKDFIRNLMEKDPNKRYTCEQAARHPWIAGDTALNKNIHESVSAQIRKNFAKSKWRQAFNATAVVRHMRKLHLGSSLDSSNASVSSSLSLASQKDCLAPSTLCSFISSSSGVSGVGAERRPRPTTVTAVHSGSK

[9] = target: Discoidin domain-containing receptor 2 (Homo sapiens) (UniProt Q16832); experiment: Binding affinity to wild-type human partial length DDR2 (V555 to E855 residues) expressed in mammalian expression system assessed as residual binding level at 1 uM by Kinomescan method relative to control
Discoidin domain-containing receptor 2 (Homo sapiens), sequence (Q16832 whole entry, the tested form may be a part): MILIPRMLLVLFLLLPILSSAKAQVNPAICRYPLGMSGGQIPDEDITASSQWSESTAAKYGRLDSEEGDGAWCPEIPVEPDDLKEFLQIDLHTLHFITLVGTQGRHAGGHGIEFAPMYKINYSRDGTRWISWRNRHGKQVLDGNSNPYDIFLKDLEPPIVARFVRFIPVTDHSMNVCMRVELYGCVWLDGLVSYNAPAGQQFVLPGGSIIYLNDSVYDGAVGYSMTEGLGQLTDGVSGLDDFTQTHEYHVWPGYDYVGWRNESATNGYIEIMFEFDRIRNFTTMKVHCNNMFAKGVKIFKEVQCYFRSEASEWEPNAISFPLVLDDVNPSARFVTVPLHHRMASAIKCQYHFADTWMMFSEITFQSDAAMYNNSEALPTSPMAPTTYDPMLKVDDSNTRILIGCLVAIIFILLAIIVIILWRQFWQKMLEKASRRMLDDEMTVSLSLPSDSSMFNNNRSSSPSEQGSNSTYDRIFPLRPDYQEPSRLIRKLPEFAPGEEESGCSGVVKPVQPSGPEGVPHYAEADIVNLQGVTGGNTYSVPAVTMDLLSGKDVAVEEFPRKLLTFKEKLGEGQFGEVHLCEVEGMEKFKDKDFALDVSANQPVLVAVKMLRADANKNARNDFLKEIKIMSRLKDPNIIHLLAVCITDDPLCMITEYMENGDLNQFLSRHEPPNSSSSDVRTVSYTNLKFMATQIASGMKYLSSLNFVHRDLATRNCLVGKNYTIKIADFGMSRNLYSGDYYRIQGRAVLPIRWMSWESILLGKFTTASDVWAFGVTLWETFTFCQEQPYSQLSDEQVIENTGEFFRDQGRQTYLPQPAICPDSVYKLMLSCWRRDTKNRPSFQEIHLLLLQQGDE

[10] = target: Mitogen-activated protein kinase kinase kinase 1 (Homo sapiens) (UniProt Q13233); experiment: Binding affinity to wild-type human partial length MAP3K1 (L1202 to W1512 residues) expressed in mammalian expression system assessed as residual binding level at 1 uM by Kinomescan method relative to control
[11] = target: Serine/threonine-protein kinase Nek3 (Homo sapiens) (UniProt P51956); experiment: Binding affinity to wild-type human full length NEK3 (M1 to R506 residues) expressed in mammalian expression system assessed as residual binding level at 1 uM by Kinomescan method relative to control; summary of the method: as §1
[12] = tested on: Mast/stem cell growth factor receptor Kit (Homo sapiens), P10721 [A829P]; experiment: Binding affinity to human partial length KIT A829P mutant (I571 to D952 residues) expressed in mammalian expression system assessed as residual binding level at 1 uM by Kinomescan method relative to control
Summary of the method: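 Kinome-wide selectivity panel run by the KINOMEscan method, with the test compound at a single concentration of 1 μM. Wild-type and mutant kinases were profiled in the same screen.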

[13] = target: Mitogen-activated protein kinase kinase kinase 4 (Homo sapiens) (UniProt Q9Y6R4); experiment: Binding affinity to wild-type human partial length MAP3K4 (G1319 to E1608 residues) expressed in bacterial expression system assessed as residual binding level at 1 uM by Kinomescan method relative to control
Mitogen-activated protein kinase kinase kinase 4 (Homo sapiens), sequence (Q9Y6R4 whole entry, the tested form may be a part): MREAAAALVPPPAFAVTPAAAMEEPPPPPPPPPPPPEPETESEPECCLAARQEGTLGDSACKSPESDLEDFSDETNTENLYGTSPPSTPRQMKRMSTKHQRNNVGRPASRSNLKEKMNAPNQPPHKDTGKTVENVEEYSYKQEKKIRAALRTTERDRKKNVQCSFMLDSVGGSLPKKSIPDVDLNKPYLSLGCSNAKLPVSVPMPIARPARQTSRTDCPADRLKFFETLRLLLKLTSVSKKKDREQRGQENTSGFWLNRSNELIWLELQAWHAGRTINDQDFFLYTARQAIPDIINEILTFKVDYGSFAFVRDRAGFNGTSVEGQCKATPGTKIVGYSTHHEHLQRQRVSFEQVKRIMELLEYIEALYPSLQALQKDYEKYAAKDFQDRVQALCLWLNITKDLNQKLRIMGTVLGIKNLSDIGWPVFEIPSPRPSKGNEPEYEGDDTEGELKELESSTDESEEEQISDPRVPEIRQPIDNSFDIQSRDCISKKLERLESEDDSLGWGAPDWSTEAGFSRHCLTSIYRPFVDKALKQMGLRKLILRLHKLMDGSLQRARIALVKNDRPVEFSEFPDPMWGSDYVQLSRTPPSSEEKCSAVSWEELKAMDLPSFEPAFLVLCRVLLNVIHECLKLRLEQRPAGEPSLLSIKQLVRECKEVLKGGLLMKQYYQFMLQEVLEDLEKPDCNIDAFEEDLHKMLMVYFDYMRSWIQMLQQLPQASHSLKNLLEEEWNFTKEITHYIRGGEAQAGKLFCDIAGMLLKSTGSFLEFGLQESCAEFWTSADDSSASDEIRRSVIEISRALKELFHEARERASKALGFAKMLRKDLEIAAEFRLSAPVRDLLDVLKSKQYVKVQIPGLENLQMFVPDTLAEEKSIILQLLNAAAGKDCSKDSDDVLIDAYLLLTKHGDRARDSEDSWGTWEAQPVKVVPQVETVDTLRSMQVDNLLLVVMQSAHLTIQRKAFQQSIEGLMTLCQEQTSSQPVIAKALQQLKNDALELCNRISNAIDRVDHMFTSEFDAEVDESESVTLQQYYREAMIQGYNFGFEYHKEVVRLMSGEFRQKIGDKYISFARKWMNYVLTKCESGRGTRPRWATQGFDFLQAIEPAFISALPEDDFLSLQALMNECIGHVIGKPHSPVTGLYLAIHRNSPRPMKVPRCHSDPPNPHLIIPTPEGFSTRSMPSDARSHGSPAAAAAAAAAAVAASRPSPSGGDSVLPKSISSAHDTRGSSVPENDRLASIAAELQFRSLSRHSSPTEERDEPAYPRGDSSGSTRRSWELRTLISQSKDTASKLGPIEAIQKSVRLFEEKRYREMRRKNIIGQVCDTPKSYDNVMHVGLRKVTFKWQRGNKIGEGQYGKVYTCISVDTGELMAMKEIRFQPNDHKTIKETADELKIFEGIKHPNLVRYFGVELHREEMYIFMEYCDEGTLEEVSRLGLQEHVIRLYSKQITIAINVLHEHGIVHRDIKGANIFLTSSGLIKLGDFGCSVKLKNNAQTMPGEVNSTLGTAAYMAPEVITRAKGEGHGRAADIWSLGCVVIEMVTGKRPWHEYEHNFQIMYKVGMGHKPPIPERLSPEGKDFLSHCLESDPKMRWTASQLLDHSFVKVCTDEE

[14] = target: Cyclin-dependent kinase 7 (Homo sapiens) (UniProt P50613); experiment: Binding affinity to wild-type human full length CDK7 (M1 to L344 residues) expressed in mammalian expression system assessed as residual binding level at 1 uM by Kinomescan method relative to control
[15] = target: Mitogen-activated protein kinase kinase kinase 5 (Homo sapiens) (UniProt Q99683); experiment: Binding affinity to wild-type human partial length ASK1 (E648 to S964 residues) expressed in bacterial expression system assessed as residual binding level at 1 uM by Kinomescan method relative to control
[16] = target: Serine/threonine-protein kinase mTOR (Homo sapiens) (UniProt P42345); experiment: Binding affinity to wild-type human partial length MTOR (L1382 to W2549 residues) expressed in mammalian expression system assessed as residual binding level at 1 uM by Kinomescan method relative to control
[17] = target: Casein kinase I isoform epsilon (Homo sapiens) (UniProt P49674); experiment: Binding affinity to wild-type human full length CSNK1E (M1 to K416 residues) expressed in bacterial expression system assessed as residual binding level at 1 uM by Kinomescan method relative to control
[18] = target: 5'-AMP-activated protein kinase catalytic subunit alpha-1 (Homo sapiens) (UniProt Q13131); experiment: Binding affinity to wild-type human partial length AMPK alpha1 (M1 to E306 residues) expressed in bacterial expression system assessed as residual binding level at 1 uM by Kinomescan method relative to control
5'-AMP-activated protein kinase catalytic subunit alpha-1 (Homo sapiens), sequence (Q13131 whole entry, looked up, the tested form may be a part): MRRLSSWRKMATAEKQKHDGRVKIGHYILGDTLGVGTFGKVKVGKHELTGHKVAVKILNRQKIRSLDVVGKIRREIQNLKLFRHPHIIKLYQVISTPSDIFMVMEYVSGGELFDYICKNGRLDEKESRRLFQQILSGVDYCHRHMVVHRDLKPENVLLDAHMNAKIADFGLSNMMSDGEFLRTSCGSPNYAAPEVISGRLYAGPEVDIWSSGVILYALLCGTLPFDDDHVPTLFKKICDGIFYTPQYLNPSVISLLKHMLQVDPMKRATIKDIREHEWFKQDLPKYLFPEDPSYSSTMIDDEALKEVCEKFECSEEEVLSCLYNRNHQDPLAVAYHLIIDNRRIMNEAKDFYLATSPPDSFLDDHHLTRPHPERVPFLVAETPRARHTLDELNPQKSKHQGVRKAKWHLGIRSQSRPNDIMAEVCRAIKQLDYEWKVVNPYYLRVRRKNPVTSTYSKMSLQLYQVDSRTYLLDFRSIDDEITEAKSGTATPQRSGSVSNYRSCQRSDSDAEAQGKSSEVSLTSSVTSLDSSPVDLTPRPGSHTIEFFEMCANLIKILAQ

[19] = target: Serine/threonine-protein kinase 35 (Homo sapiens) (UniProt Q8TDR2); experiment: Binding affinity to wild-type human partial length STK35 (G182 to A534 residues) expressed in bacterial expression system assessed as residual binding level at 1 uM by Kinomescan method relative to control
[20] = target: Dual specificity tyrosine-phosphorylation-regulated kinase 1A (Homo sapiens) (UniProt Q13627); experiment: Binding affinity to wild-type human partial length DYRK1A (H129 to S509 residues) expressed in mammalian expression system assessed as residual binding level at 1 uM by Kinomescan method relative to control
Activated CDC42 kinase 1 = Activated CDC42 kinase 1 (Homo sapiens, UniProt Q07912); experiment: Binding affinity to wild-type human partial length TNK2 (S159 to D474 residues) expressed in bacterial expression system assessed as residual binding level at 1 uM by Kinomescan method relative to control
[21] = target: Bone morphogenetic protein receptor type-1B (Homo sapiens) (UniProt O00238); experiment: Binding affinity to wild-type human partial length BMPR1B (D178 to L502 residues) expressed in mammalian expression system assessed as residual binding level at 1 uM by Kinomescan method relative to control
[22] = target: Calcium/calmodulin-dependent protein kinase type 1B (Homo sapiens) (UniProt Q6P2M8); experiment: Binding affinity to wild-type human partial length CAMK1B (W9 to A311 residues) expressed in mammalian expression system assessed as residual binding level at 1 uM by Kinomescan method relative to control

Testis-specific serine/threonine-protein kinase 3 (Homo sapiens), sequence (Q96PN8 whole entry, the tested form may be a part): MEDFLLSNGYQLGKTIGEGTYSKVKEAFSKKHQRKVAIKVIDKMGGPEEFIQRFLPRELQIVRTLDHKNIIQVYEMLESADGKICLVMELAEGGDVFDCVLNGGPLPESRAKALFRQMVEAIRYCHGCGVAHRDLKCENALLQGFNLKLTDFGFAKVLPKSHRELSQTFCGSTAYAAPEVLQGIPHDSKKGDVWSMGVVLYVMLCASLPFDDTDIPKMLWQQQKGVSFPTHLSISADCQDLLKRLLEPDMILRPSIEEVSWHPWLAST

C=CC(=O)Nc1cc(Nc2ncc(Cl)c(Nc3ccccc3S(=O)(=O)C(C)C)n2)c(OC)cc1N(C)CCN(C)C
Activity [1]: 46% | Activity [2]: 3.3% | Activity [3]: 1.9% | Activity [4]: 70% | Activity [5]: 48% | Activity [6]: 100% | Activity [7]: 99% | Activity [8]: 9.9% | Activity [9]: 77% | Activity [10]: 84% | Activity [11]: 67% | Activity [12]: 45% | Activity [13]: 67% | Activity [14]: 21% | Activity [15]: 100% | Activity [16]: 100% | Activity [17]: 100% | Activity [18]: 16% | Activity [19]: 71% | Activity [20]: 71% | Activity (Activated CDC42 kinase 1): 0.15% | Activity [21]: 0% | Activity [22]: 15%
